This is a sample that favours compounds with a hit; in the whole collection about 3.9% have one here.
tim10-1 inh: growth inhibitors of tim10-1 mutant yeast, primary screen, luminescence, uHTS | actives 2.2% (n = 330,000) | inhibition, % at 20 µM | S. cerevisiae tim10-1 ts strain growth, BacTiter-Glo, 24 h | AID 463190, 2010;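 active means inhibition of at least 40%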;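 further: mutant grown at 25 °C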
XBP1 UPR activ: activators of adaptive XBP1 UPR arm, primary screen, cell-based, CHO-XBP1 luciferase reporter, luminescence, uHTS. activation, % at 20 µM. actives 0.33% (n = 330,000). AID 463104, 2010. IRE1-XBP1 UPR activation; percent of tunicamycin response, DMSO as zero;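 active means versus positive control, 20 µM dose yields 30% or more activation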
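Material: CHO cell line with stable XBP1 luciferase reporter; schedule: 16-18 h cell attachment at 37 °C, then 6 h compound exposure; signal: glow luminescence from Steady-Glo reagent; medium: serum-containing F12 medium, 10% FBS; benchmarks: tunicamycin 10 µg/mL and vehicle-only wells; read-out: percent activation relative to tunicamycin reference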
UPR CHOP act: activators of apoptotic CHOP UPR arm, primary screen, cell-based, CHO-CHOP luciferase reporter, luminescence, uHTS | UPR activation; percent of tunicamycin response over DMSO baseline | activation, % at 10 µM | actives 0.34% (n = 330,000);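 active means at 10 µM dose, activation of 40% or more, normalized to positive control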
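assay system = CHO CHOP reporter cells | amount = 500 CHO-CHOP cells per well | buffer or medium = F12 with 10% FBS | incubation = 16-18 h cell attachment, then 6 h compound exposure, 37 °C | detection = luminescence read with Steady-Glo | read-out = percent activation relative to tunicamycin control | controls = tunicamycin high control, DMSO low control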
TIM10 inh: growth inhibitors of isogenic TIM10 control yeast, primary screen, counter-screen for tim10-1 yeast inhibitor project, luminescence, uHTS; S. cerevisiae TIM10 strain growth, BacTiter-Glo luminescence, 24 h; inhibition, % at 10 µM; actives 1.4% (n = 330,000); AID 463195, 2010;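 active means inhibition of 40% or more at the single tested concentration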;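 further: wild-type TIM10 isogenic control strain grown at permissive 25 °C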
tim23-1 inh: growth inhibitors of tim23-1 mutant yeast, primary screen, luminescence, uHTS; S. cerevisiae tim23-1 growth, BacTiter-Glo luminescence, 24 h; inhibition, % at 20 µM; actives 1.3% (n = 330,000);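 active means growth inhibition of the mutant yeast at or above 50%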;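 further: temperature-sensitive mutant grown at 25 °C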
XBP1 UPR conf: IRE1-XBP1 UPR arm activators, confirmation, cell-based, CHO-XBP1 luciferase reporter, luminescence, single concentration; shares compounds with XBP1 UPR activ; activation, % at 20 µM; actives 63% (n = 1,000); AID 485299, 2010;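 active means reporter signal at least 30% of the positive control's activation in two or more of four replicate wells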
Each line names hits and unclear results; the compound was inactive in the other large screens (follow-up assays come after a bar, where shown).

O=C(COC(=O)c1ccccc1OC(F)F)Nc1ccc2[nH]c(=O)[nH]c2c1	none
Cc1ccc(CNC(=O)c2ccc3c(=O)n4c(-c5ccc(C)cc5)csc4nc3c2)cc1	XBP1 UPR activ 46 | XBP1 UPR conf 120
CCCCCn1nc(C(=O)N(CC)c2c(N)n(CCCC)c(=O)[nH]c2=O)c2ccccc2c1=O	none
COc1ccc(-c2c(-c3cc(OC)cc(OC)c3)n(C)c3ccc(-c4cnc(N)nc4)cc23)cc1	XBP1 UPR activ 189 | XBP1 UPR conf 132
Cc1nc(NC(=O)CSc2ccc(-c3nc4ccccc4[nH]3)cn2)sc1C	XBP1 UPR activ 54 | XBP1 UPR conf 85
COc1ccc(C(C(=O)NC2CCCC2)N(C(=O)c2snc(-c3ccc(F)cc3)c2N)c2ccccc2)cc1 (configuration not stated)	XBP1 UPR activ 32 | XBP1 UPR conf inactive
Cc1ccccc1-c1nc2sc(C)c(C)c2c(=O)o1	none
Cc1ccc(-c2cc(C(=O)N3CCN(c4ccccc4O)CC3)c3ccccc3n2)o1	XBP1 UPR activ 38 | XBP1 UPR conf inactive
CN(C)c1ccc(C(=O)/C=C/c2ccc(Br)cc2)cc1	none
Cc1cc(C)c(NC(=O)CSc2nc(COc3ccccc3)nc3ccccc23)c(C)c1	XBP1 UPR activ 53 | XBP1 UPR conf 47
Cc1ccc(OCCC(=O)OC(C)C(=O)Nc2ccc(Cl)cn2)cc1 (configuration not stated)	none
O=C(NCCC1=CCCCC1)C(=O)NCC(c1ccco1)N1CCN(c2ccc(F)cc2)CC1 (configuration not stated)	XBP1 UPR activ 31 | XBP1 UPR conf 56
CSc1nc(-c2ccc(C)cc2)nc(N)c1C#N	none
CCCCN1C(=O)NC(NC(=O)c2ccco2)(C(F)(F)F)C1=O (configuration not stated)	none
COC(=O)C1=C(C)N(Cc2ccccc2)C(=NCc2cccc(Cl)c2)N[C@H]1c1cccc(F)c1	XBP1 UPR activ 45 | XBP1 UPR conf inactive
c1ccc(NC2=NCCCCS2)cc1	none
COC(=O)c1c(NC(=S)NN2CCN(C)CC2)sc2c1CCC(C)C2 (configuration not stated)	XBP1 UPR activ 34 | XBP1 UPR conf inactive
COc1ccc(Cl)cc1NC(=O)CCS(=O)(=O)c1ccc(C)cc1	none
CC(=O)NCCC(=O)N(C)CC1CCN(CCc2cccc(C(F)(F)F)c2)CC1	none
COc1ccc(NC(=O)CSc2nc3n[nH]c(C)c3c(=N)n2-c2ccc(Cl)c(C)c2)cc1OC	XBP1 UPR activ 34 | XBP1 UPR conf inactive
CCN(CC(=O)NCc1cccs1)C(=O)/C=C/c1cc(OC)c(OC)c(OC)c1	none
Cc1cccc(C=Nc2ccc3c4c(cccc24)CC3)c1O	none
Cc1cc(NC(=O)CSc2nc3sc(C)c(C)c3c(=O)n2C2CCCC2)no1	XBP1 UPR activ 58 | XBP1 UPR conf 54
Cc1nn(S(=O)(=O)c2ccccc2)c(C)c1S(=O)(=O)N1CCC(C)CC1	none
COc1ccc(-c2coc3cc4oc(=O)cc(-c5ccccc5)c4cc23)cc1F	XBP1 UPR activ 41 | XBP1 UPR conf 125
COC(=O)C1=C(C)N(Cc2ccccc2)C(=NCc2ccccc2)N[C@H]1c1cccc(C(F)(F)F)c1	XBP1 UPR activ 30 | XBP1 UPR conf inactive
O=C(NCc1ccncc1)C1CCN(S(=O)(=O)c2ccc(Cl)c(C(F)(F)F)c2)CC1	none
Cn1c(=O)[nH]c(=O)c2c1nc(N1CCc3ccccc3C1)n2CCSc1nc2ccccc2s1	XBP1 UPR activ 34 | XBP1 UPR conf inactive
COc1ccc(-c2c(C(C)=O)c(C)nc3sc4c(c23)NC(c2ccccc2)NC4=O)cc1 (configuration not stated)	XBP1 UPR activ 60 | XBP1 UPR conf inactive
CCOC(=O)C[C@H]1c2ccc(C(F)(F)F)cc2S(=O)(=O)N1C(C)C	none

High-throughput results deposited in PubChem by Sanford-Burnham Center for Chemical Genomics.
